How the values were obtained:
[1] = organism: Rattus norvegicus; test: Compound was tested for inhibition of microsomal lipid peroxidation and the potency relative to terbufucine was determined; format: functional
Method in brief: (§1)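 Rat liver microsomes in 50 mM Tris-HCl pH 7.4 with 100 mM KCl and 6.0 mM MgCl2, final protein 0.4 mg/mL. Peroxidation was started with ADP (2 mM)/FeCl3 (10 μM) plus an NADPH-regenerating system. Incubation 30 min at 37 °C with shaking. Thiobarbituric acid reactive substances were read at 535 nm.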

[2] = organism: Rattus norvegicus; test: In vitro inhibition of microsomal lipid peroxidation; format: functional; method in brief: as §1
[3] = organism: Rattus norvegicus; test: In vitro inhibition of microsomal lipid peroxidation at 10e-5 M conc.; format: functional; method in brief: as §1
[4] = tested on: Oryctolagus cuniculus; test: Tested in vivo for hypocholesterolemic activity by measuring its ability to decrease serum total cholesterol, after oral administration of 75 mg/kg body wt. per day in normolipidemic NZW rabbits; Very potent; format: functional, organism-based; parameters: dose 75 mg/kg, route oral
[5] = target: T1, 3-hydroxy-3-methylglutaryl-coenzyme A reductase (Rattus norvegicus, UniProt P51639); test: In vitro inhibition of solubilized HMG-CoA reductase in rat liver.
T1 sequence (P51639 whole entry): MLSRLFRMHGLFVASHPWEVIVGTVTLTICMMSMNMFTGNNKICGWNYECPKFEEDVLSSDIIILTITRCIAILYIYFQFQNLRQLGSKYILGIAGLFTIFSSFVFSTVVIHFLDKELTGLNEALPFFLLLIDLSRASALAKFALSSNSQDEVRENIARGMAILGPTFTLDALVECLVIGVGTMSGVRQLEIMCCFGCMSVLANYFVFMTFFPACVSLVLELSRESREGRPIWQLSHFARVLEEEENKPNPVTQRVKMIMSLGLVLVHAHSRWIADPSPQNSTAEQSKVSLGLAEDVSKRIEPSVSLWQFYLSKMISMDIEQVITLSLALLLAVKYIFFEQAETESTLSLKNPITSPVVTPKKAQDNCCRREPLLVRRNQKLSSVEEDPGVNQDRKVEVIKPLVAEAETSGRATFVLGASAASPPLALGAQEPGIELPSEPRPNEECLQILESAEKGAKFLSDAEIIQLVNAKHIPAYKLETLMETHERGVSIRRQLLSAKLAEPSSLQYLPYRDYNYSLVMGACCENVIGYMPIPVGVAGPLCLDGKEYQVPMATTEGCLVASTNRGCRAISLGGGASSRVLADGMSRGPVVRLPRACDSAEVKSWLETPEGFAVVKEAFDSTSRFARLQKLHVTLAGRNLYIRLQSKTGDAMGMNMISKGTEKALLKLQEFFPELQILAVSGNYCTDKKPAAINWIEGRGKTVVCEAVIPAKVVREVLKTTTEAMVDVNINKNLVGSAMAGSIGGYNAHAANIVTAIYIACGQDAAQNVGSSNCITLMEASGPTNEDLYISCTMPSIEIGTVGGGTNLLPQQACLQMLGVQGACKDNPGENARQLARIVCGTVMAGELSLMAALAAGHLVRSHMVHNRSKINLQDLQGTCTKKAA

[6] = target: T2, 3-hydroxy-3-methylglutaryl-coenzyme A reductase (Rattus norvegicus) (UniProt P51639); test: (§2) Inhibition of HMG-CoA reductase compared to mevinolin.
T2 sequence (whole entry): T1 sequence (P51639 whole entry)
Method in brief: (§3)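 Solubilized, partially purified rat liver HMG-CoA reductase. IC50 from four or five inhibitor concentrations. Relative potency compared IC50 with mevinolin (set to 100), corrected for molecular weight.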

[7] = target: T3, 3-hydroxy-3-methylglutaryl-coenzyme A reductase (Homo sapiens, UniProt P04035); test: Inhibition of the incorporation of sodium [14C]acetate into cholesterol in HEP G2 cells.; format: functional, cell-based, HepG2
T3 sequence (P04035 whole entry): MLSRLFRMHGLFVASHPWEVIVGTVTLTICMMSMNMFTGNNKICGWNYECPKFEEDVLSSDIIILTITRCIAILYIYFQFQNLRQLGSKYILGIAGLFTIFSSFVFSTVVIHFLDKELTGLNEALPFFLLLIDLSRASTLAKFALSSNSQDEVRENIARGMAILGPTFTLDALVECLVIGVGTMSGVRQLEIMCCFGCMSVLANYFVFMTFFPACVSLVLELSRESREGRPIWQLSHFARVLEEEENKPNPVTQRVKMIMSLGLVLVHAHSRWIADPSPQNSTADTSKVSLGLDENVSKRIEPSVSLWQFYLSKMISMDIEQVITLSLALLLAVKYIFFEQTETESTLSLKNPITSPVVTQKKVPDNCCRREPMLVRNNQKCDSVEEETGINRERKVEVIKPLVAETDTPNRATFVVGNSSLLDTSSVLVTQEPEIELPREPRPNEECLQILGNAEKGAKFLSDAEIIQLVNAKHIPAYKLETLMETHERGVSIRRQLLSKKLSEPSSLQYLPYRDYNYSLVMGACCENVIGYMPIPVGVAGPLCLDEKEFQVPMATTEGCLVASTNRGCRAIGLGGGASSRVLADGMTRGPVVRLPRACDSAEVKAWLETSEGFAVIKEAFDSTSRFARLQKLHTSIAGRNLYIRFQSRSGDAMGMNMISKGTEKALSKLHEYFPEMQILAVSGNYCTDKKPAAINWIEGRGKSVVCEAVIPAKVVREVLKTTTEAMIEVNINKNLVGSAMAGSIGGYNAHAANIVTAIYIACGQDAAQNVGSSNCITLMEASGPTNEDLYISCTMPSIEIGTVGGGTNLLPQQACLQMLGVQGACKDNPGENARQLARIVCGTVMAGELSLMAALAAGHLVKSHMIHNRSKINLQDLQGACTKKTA

[8] = target: T1, 3-hydroxy-3-methylglutaryl-coenzyme A reductase; test: In vitro inhibition of HMG-CoA reductase in solubilized rat liver.
[9] = tested on: Canis familiaris; test: Tested in vivo for hypocholesterolemic activity by measuring its ability to decrease serum LDL-cholesterol, after oral administration of 25 mg/kg per day for 14 days in male Beagle dogs.; format: functional, Canis lupus familiaris
Method in brief: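 Male beagle dogs (n = 4) given neat compound in gelatine capsules daily at 3:00 p.m.; controls received empty capsules. After an overnight fast, venous blood was drawn at 8:00 a.m. Serum lipoproteins were separated by ultracentrifugation (densities 1.006/1.063/1.21). LDL-cholesterol reported as % change versus control.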

[10] = target: T4, 3-hydroxy-3-methylglutaryl-coenzyme A reductase (Homo sapiens) (UniProt P04035); test: as §2; format: functional; method in brief: as §3
T4 sequence (whole entry): T3 sequence (P04035 whole entry)

[11] = organism: Sus scrofa; test: Compound was tested for inhibition of Cu2+ catalyzed LDL oxidation and the potency relative to terbufucine was determined; format: functional
Method in brief: (§4)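 Porcine plasma LDL isolated by sequential ultracentrifugation (density 1.019-1.063 g/mL), dialysed against PBS pH 7.4, then diluted to 0.1 mg/mL protein. Preincubated 1 h at 37 °C under N2 with compound in ethanol. Oxidised with 5 μM Cu2+ for 2 h at 37 °C in air. Fluorescence read at ex 365/em 430 nm.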

[12] = organism: Sus scrofa; test: In vitro inhibition of Cu2+ catalyzed LDL oxidation; format: functional; method in brief: as §4
[13] = tested on: Rattus norvegicus; test: In vivo inhibition of hepatic cholesterol de novo synthesis in rat after oral administration of 5 mg/kg dose; format: functional
[14] = organism: Rattus norvegicus; test: Potency relative to mevinolin was determined with respect to IC50. […]; format: functional
[15] = tested on: Oryctolagus cuniculus; test: Tested in vivo for hypocholesterolemic activity by measuring its ability to decrease serum total cholesterol, after oral administration of 10 mg/kg body wt. per day in normolipidemic NZW rabbits; format: functional
Method in brief: (§5)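 NZW rabbits (n = 5 or 6) dosed orally daily for 10 days. Serum total cholesterol reported as % change versus control. For 20 mg/kg, that dose was given on days 11-20 after 10 mg/kg, with the value read on day 20. Error given as SEM.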

[16] = tested on: Rattus norvegicus; test: Compound was tested for effect on liver weight after oral administration of 30 mg/kg in male rats.; format: functional
Method in brief: (§6)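 Male HOE:WISKf (SPF 71) rats, initial body weight over 180 g, n = 10 per group, dosed once daily in the morning by gavage in polyethylene glycol 400 for 7 days; controls received vehicle. Fasted after last dose, bled retroorbitally 24 h later under mild ether. Liver and body weight recorded. Pooled group serum was ultracentrifuged into VLDL (<1.006), LDL (1.006-1.04) and HDL (1.04-1.21). Values are % change versus control.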

[17] = tested on: Rattus norvegicus; test: Compound was tested for effect on serum LDL after oral administration of 100 mg/kg in male rats; format: functional; method in brief: as §6
[18] = tested on: Rattus norvegicus; test: Compound was tested for effect on serum VLDL after oral administration of 100 mg/kg in male rats; format: functional; method in brief: as §6
[19] = tested on: Rattus norvegicus; test: Compound was tested for effect on serum HDL after oral administration of 100 mg/kg in male rats; format: functional; method in brief: as §6
[20] = tested on: Rattus norvegicus; test: Compound was tested for effect on body weight after oral administration of 30 mg/kg in male rats.; format: functional; method in brief: as §6
[21] = tested on: Rattus norvegicus; test: Compound was tested for effect on serum HDL after oral administration of 30 mg/kg in male rats; format: functional; method in brief: as §6
[22] = tested on: Rattus norvegicus; test: Compound was tested for effect on liver weight after oral administration of 100 mg/kg in male rats.; format: functional; method in brief: as §6
[23] = tested on: Rattus norvegicus; test: Compound was tested for effect on body weight after oral administration of 100 mg/kg in male rats.; format: functional; method in brief: as §6
[24] = tested on: Rattus norvegicus; test: Compound was tested for effect on serum LDL after oral administration of 30 mg/kg in male rats; format: functional; method in brief: as §6
[25] = tested on: Rattus norvegicus; test: Compound was tested for effect on serum VLDL after oral administration of 30 mg/kg in male rats; format: functional; method in brief: as §6
[26] = tested on: Oryctolagus cuniculus; test: Tested in vivo for hypocholesterolemic activity by measuring its ability to decrease serum total cholesterol, after oral administration of 50 mg/kg body wt. per day in normolipidemic NZW rabbits; format: functional; method in brief: as §5

| SMILES | IC50 [2] [nM] | Relative potency [6] | IC50 [7] [nM] | IC50 [8] [nM] | Relative potency [10] | IC50 [12] [nM] | Relative potency [1] | inhibition [3] [%] | Relative potency [11] | further results |
| --- | --- | --- | --- | --- | --- | --- | --- | --- | --- | --- |
| CC(C)c1cc(-c2ccc(F)cc2)c(/C=C/[C@@H](O)C[C@@H](O)CC(=O)[O-])c(C(C)C)n1.[Na+] |  |  |  |  |  |  |  |  |  | IC50 [4]: Very potent; IC50 [5]: 3 nM |
| CC(C)c1cc(Sc2ccc(F)cc2)cc(-c2ccc(F)cc2)c1O | 3000 |  |  |  |  | 1000 | 3 | 95 | 11 |  |
| CC(C)c1cc(SC(C)(C)Sc2cc(-c3ccc(F)cc3)c(OCC(O)C[C@@H](O)CC(=O)[O-])c(C(C)C)c2)cc(-c2ccc(F)cc2)c1[O-].[Na+].[Na+] (some centres not stated) | 2700 | 15 | > 1700 | 30 | < 3 |  | 4 |  |  | Change [16]: 3%; Change [17]: -16%; Change [18]: 13%; Change [19]: -3%; Change [20]: 5%; Change [21]: 13%; Change [22]: 1%; Change [23]: 5%; Change [24]: -26%; Change [25]: 12% |
| Cc1cc(C)c(OCC2C[C@@H](O)CC(=O)O2)c(C(c2ccc(F)cc2)c2ccc(F)cc2)c1 (some centres not stated) |  |  |  |  |  |  |  |  |  | Cholesterol [13]: 71.6%; Change [26]: -19%; Relative potency [14]: 33 |
| CC(C)c1c(O)c(C(C)C)c(C(C)C)c(OCC(O)C[C@@H](O)CC(=O)[O-])c1-c1ccc(F)cc1.[Na+] (some centres not stated) |  | 34 | 5.6 | 20 | 900 | 1100 | < 0.1 | 27 | 10 |  |

The next lines start with results.

| IC50 [2] [nM] | Relative potency [6] | IC50 [7] [nM] | IC50 [8] [nM] | Relative potency [10] | IC50 [12] [nM] | SMILES | Relative potency [1] | inhibition [3] [%] | Relative potency [11] | further results |
| --- | --- | --- | --- | --- | --- | --- | --- | --- | --- | --- |
| 4800 |  |  |  |  |  | CC(=O)Oc1c(C(C)C)c(-c2ccc(F)cc2)c(O)c(C(C)C)c1C(C)C | 2 | 83 |  |  |
|  | 43 | 55 | 17 | 90 |  | CC(C)c1cc(-c2ccc(F)cc2)cc(-c2ccc(F)cc2)c1OCC(O)C[C@@H](O)CC(=O)[O-].[Na+] (some centres not stated) |  |  |  | Change [9]: 3% |
| 2800 |  |  |  |  | 150 | CC(=O)Oc1c(-c2ccc(F)cc2)c(C(C)C)c(O)c(C(C)C)c1C(C)C | 4 | 98 | 73 |  |
|  |  | 1.8 |  | 250 |  | CC(C)c1cc(-c2ccc(F)cc2)c(OCC2C[C@@H](O)CC(=O)O2)c(C(C)C)c1 (some centres not stated) |  |  |  | Cholesterol [13]: 11.4%; Relative potency [14]: 103; Change [15]: -30% |

From ChEMBL document CHEMBL1125911, “Synthesis and biological activity of new HMG-CoA reductase inhibitors. 3. Lactones of 6-phenoxy-3,5-dihydroxyhexanoic acids” (J Med Chem, 1991)
